Laboratory results published in ChEMBL document CHEMBL3232844, “Synthesis and structure activity relationships of schweinfurthin indoles” (2014).

Tests used:
Assay type in all cases: functional
MDA-MB-435 = test: Cytotoxicity against human MDA-MB-435 cells
Summary of the method: (§1)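 Tested in a 60-cell-line human tumor panel screen; the read-out is growth inhibition, reported as GI50 for each cell line.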

MDA-MB-231 = test: Cytotoxicity against human MDA-MB-231 cells; summary of the method: as §1
SF-539 = test: Cytotoxicity against human SF539 cells; summary of the method: as §1
[1] = Cytotoxicity against human OVCAR4 cells; summary of the method: as §1
NCI-H23 = test: Cytotoxicity against human NCI-H23 cells; summary of the method: as §1
LOX IMVI = test: Cytotoxicity against human LOXIMVI cells; summary of the method: as §1
[2] = Cytotoxicity against human UACC62 cells
Summary of the method: (§2)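 Cell line run as part of the 60-cell-line screening panel; growth inhibition was reported as a GI50 for each line.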

HOP-62 = test: Cytotoxicity against human HOP62 cells; summary of the method: as §1
T47D = test: Cytotoxicity against human T47D cells; summary of the method: as §2
CAKI-1 = test: Cytotoxicity against human Caki1 cells; summary of the method: as §1
BT-549 = test: Cytotoxicity against human BT549 cells; summary of the method: as §1
ACHN = test: Cytotoxicity against human ACHN cells; summary of the method: as §1
MDA-MB-468 = test: Cytotoxicity against human MDA-MB-468 cells; summary of the method: as §1
SK-MEL-5 = test: Cytotoxicity against human SK-MEL-5 cells; summary of the method: as §1
[3] = Cytotoxicity against human UO31 cells; summary of the method: as §2
MOLT-4 = test: Cytotoxicity against human MOLT4 cells; summary of the method: as §1
PC-3 = test: Cytotoxicity against human PC3 cells; summary of the method: as §1
IGROV-1 = test: Cytotoxicity against human IGROV1 cells; summary of the method: as §1
A549 = test: Cytotoxicity against human A549 cells; summary of the method: as §1
DU-145 = test: Cytotoxicity against human DU145 cells; summary of the method: as §1
CCRF-CEM = test: Cytotoxicity against human CCRF-CEM cells
[4] = read-out: pLC50 (the source's name) (converted)

COc1cc(/C=C/c2cc(OC)c3cc[nH]c3c2)cc2c1O[C@]1(C)CC[C@@H](O)C(C)(C)[C@H]1C2
GI50 (MDA-MB-435): 355 nM
CC50 (MDA-MB-435; [4]): > 100000 nM
TGI (MDA-MB-435; read-out: pTGI (converted)): 2570 nM
GI50 (MDA-MB-231): 851 nM
LC50 (MDA-MB-231): > 100000 nM
TGI (MDA-MB-231; read-out: pTGI (converted)): 4570 nM
GI50 (SF-539): 141 nM
CC50 (SF-539; [4]): 3090 nM
TGI (SF-539; read-out: pTGI (converted)): 468 nM
GI50 ([1]; OVCAR-4): 871 nM
CC50 ([1]; OVCAR-4, read-out: pLC50 (the source's name) (converted)): > 100000 nM
TGI ([1]; OVCAR-4, read-out: pTGI (converted)): 26900 nM
GI50 (NCI-H23): 692 nM
CC50 (NCI-H23; [4]): > 100000 nM
TGI (NCI-H23; read-out: pTGI (converted)): 3390 nM
GI50 (LOX IMVI): 389 nM
CC50 (LOX IMVI; [4]): 4470 nM
TGI (LOX IMVI; read-out: pTGI (converted)): 1480 nM
GI50 ([2]; UACC-62): 162 nM
CC50 ([2]; UACC-62, read-out: pLC50 (the source's name) (converted)): 955 nM
TGI ([2]; UACC-62, read-out: pTGI (converted)): 398 nM
GI50 (HOP-62): 501 nM
CC50 (HOP-62; [4]): 9550 nM
TGI (HOP-62; read-out: pTGI (converted)): 2400 nM
GI50 (T47D): 2820 nM
CC50 (T47D; [4]): > 100000 nM
TGI (T47D; read-out: pTGI (converted)): 50100 nM
GI50 (CAKI-1): 79.4 nM
LC50 (CAKI-1): 851 nM
TGI (CAKI-1; read-out: pTGI (converted)): 269 nM
GI50 (BT-549): 229 nM
CC50 (BT-549; [4]): > 100000 nM
TGI (BT-549; read-out: pTGI (converted)): 3090 nM
GI50 (ACHN): 575 nM
LC50 (concentration killing 50% of cells) (ACHN): > 100000 nM
TGI (ACHN; read-out: pTGI (converted)): 6920 nM
GI50 (MDA-MB-468): 631 nM
LC50 (MDA-MB-468): > 100000 nM
TGI (MDA-MB-468; read-out: pTGI (converted)): 4470 nM
GI50 (SK-MEL-5): 178 nM
CC50 (SK-MEL-5; [4]): 708 nM
TGI (SK-MEL-5; read-out: pTGI (converted)): 355 nM
GI50 ([3]; UO-31): 186 nM
LC50 ([3]; UO-31): > 100000 nM
TGI ([3]; UO-31, read-out: pTGI (converted)): 977 nM
GI50 (MOLT-4): 91.2 nM
CC50 (MOLT-4; [4]): > 100000 nM
TGI (MOLT-4; read-out: pTGI (converted)): 490 nM
GI50 (PC-3): 191 nM
LC50 (PC-3): > 100000 nM
TGI (PC-3; read-out: pTGI (converted)): 1780 nM
GI50 (IGROV-1): 977 nM
CC50 (IGROV-1; [4]): > 100000 nM
TGI (IGROV-1; read-out: pTGI (converted)): 13500 nM
GI50 (A549): 871 nM
CC50 (A549; [4]): > 100000 nM
TGI (A549; read-out: pTGI (converted)): 17800 nM
GI50 (DU-145): 1070 nM
LC50 (50% lethal concentration) (DU-145): > 100000 nM
TGI (DU-145; read-out: pTGI (converted)): 4370 nM
GI50 (CCRF-CEM): 151 nM
CC50 (CCRF-CEM; [4]): > 100000 nM
